What is called T/C is the ratio of treated to control.

Structures are written as SMILES.

Assay [1] deals with Mus musculus. In words: Antitumor activity against P-388 Leukemia in female BDF1 mice expressed as percent T/C at dose 12.5 mg/kg. It is filed as functional. The essentials: (§1)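 P-388 leukemia, 10⁶ cells implanted ip in BDF₁ mice, five per group. Test agents dissolved or suspended in 0.3% CMC-Na and dosed orally once daily for 9 days, beginning 1 day after implantation. Activity expressed as treated/control ratio of median survival time.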

Assay [2] has as its system Mus musculus. Kind of assay: Antitumor activity against P-388 Leukemia in female BDF1 mice expressed as percent T/C at dose 50 mg/kg. It is filed as functional. The essentials:
as §1

The subject of assay [3] is P388. Kind of assay: Percentage change in median survival time of P388 (leukemia) inoculated female mice following 25 mg/kg p.o. Conditions: route oral.
Assay [4] relates to P388. Kind of assay: Percentage change in median survival time of P388 (leukemia) inoculated female mice following 100 mg/kg p.o. Particulars: route oral.
The test system of assay [5] is P388. Kind of assay: Percentage change in median survival time of P388 (leukemia) inoculated female mice following 200 mg/kg p.o. Particulars: route oral.
Assay [6] concerns Mus musculus. Kind of assay: Antitumor activity against L-1210 cells in female BDF1 mice expressed as percent T/C at dose 100 mg/kg. Type of assay: functional. The essentials:
(§2)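 L-1210 leukemia, 10⁶ cells implanted ip into BDF₁ mice (five females per group, 17–23 g). Compound dissolved or suspended in 0.3% CMC-Na, given orally once daily for 5 days starting 1 day after implantation. Activity taken as the ratio of median survival time, treated vs control.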

The test system of assay [7] is Mus musculus. In words: Antitumor activity against L-1210 cells in female BDF1 mice expressed as percent T/C at dose 200 mg/kg. It is filed as functional. A digest of the protocol: as §2
The test system of assay [8] is Mus musculus. In words: Antitumor activity against L-1210 cells in female BDF1 mice expressed as percent T/C at dose 300 mg/kg. It is filed as functional. The essentials: as §2
Assay [9] concerns Mus musculus. Kind of assay: Antitumor activity against L-1210 cells in female BDF1 mice expressed as percent T/C at dose 50 mg/kg. It is filed as functional. The essentials:
as §2

For assay [10], the system named is Mus musculus. In words: Antitumor activity against MH 134 cells in female C3H mice expressed as percent T/C at dose 50 mg/kg.
Assay [11] concerns Mus musculus. In words: Antitumor activity against MH 134 cells in female C3H mice expressed as percent T/C at dose 100 mg/kg.
Assay [12] has as its system Mus musculus. In words: Antitumor activity against MH 134 cells in female C3H mice expressed as percent T/C at dose 200 mg/kg.
The test system of assay [13] is Mus musculus. Kind of assay: Antitumor activity against Meth A cells in female Balb/c mice expressed as percent T/C at dose 50 mg/kg.
In assay [14] the test system is Mus musculus. Kind of assay: Antitumor activity against Meth A cells in female Balb/c mice expressed as percent T/C at dose 100 mg/kg.
Assay [15] has as its system Mus musculus. In words: Antitumor activity against Meth A cells in female Balb/c mice expressed as percent T/C at dose 200 mg/kg.
Assay [16] has as its system P388. Kind of assay: Percentage change in median survival time of P388 (leukemia) inoculated female mice following 30 mg/kg p.o. Particulars: route oral.
Assay [17] relates to Mus musculus. In words: Antitumor activity against L-1210 in female BDF1 mice expressed as percent T/C at dose 100 mg/kg. Type of assay: functional. The essentials: as §2
The test system of assay [18] is Mus musculus. In words: Antitumor activity against L-1210 in female BDF1 mice expressed as percent T/C at dose 200 mg/kg. Type of assay: functional. A digest of the protocol:
as §2

Assay [19] relates to Mus musculus. In words: Antitumor activity against L-1210 in female BDF1 mice expressed as percent T/C at dose 300 mg/kg. It is filed as functional. The essentials: as §2
Assay [20] relates to Mus musculus. Kind of assay: Antitumor activity against L-1210 in female BDF1 mice expressed as percent T/C at dose 50 mg/kg. It is filed as functional. The essentials:
as §2

Assay [21] relates to Mus musculus. In words: Antitumor activity against MH 134 cells in female C3H mice expressed as percent T/C at dose 50 mg/kg. This is another data set of the same source.
The subject of assay [22] is Mus musculus. Kind of assay: Antitumor activity against MH 134 cells in female C3H mice expressed as percent T/C at dose 100 mg/kg. This is another data set of the same source.
Assay [23] has as its system Mus musculus. Kind of assay: Antitumor activity against MH 134 cells in female C3H mice expressed as percent T/C at dose 200 mg/kg. This is another data set of the same source.

In the case of `CCOC(=O)n1cc(F)c(=O)n(C(C)=O)c1=O`, the T/C is on record as 94% with Mus musculus [1], 115% in the assay on Mus musculus [2], 103% with P388 [3] and 59% in the assay on P388 [4].

Take `CC(=O)n1cc(F)c(=O)n(C(=O)c2ccccc2)c1=O`: the T/C stood at 116% with Mus musculus [2], 108% with P388 [3], 144% in the assay on P388 [4] and 99% with P388 [5].

With `CCC(=O)n1cc(F)c(=O)n(C(=O)c2ccccc2)c1=O`, the T/C came out at 119% with Mus musculus [2], 110% in the assay on P388 [3], 130% in the assay with P388 [4] and 90% in the assay on P388 [5].

Turning to `CCOC(=O)n1cc(F)c(=O)n(C(=O)CC)c1=O`, the T/C in the assay on Mus musculus [2] worked out at 112%; in the assay on P388 [3], 105%; in the assay on P388 [4], 82%; in the assay with P388 [5] it was 52%.

`CCOC(=O)n1cc(F)c(=O)n(C(=O)c2ccccc2C)c1=O`: the T/C with Mus musculus [2] came to 125%; in the assay with P388 [3] it was 112%; in the assay with P388 [4], 127%; in the assay on P388 [5], 164%.

Consider `CCOC(=O)n1cc(F)c(=O)n(C(=O)c2ccccc2)c1=O`, for which the T/C in the assay with Mus musculus [2] was 116%; in the assay with P388 [3], 103%; in the assay with P388 [4], 123%; in the assay with P388 [5], 83%.

For `O=C(OCc1ccccc1)n1c(=O)[nH]cc(F)c1=O`, the T/C in the assay with Mus musculus [2] is given as 101%; with P388 [4], 110%; in the assay with P388 [5], 96%.

For the molecule `Cc1ccccc1C(=O)n1c(=O)c(F)cn(C(=O)Oc2ccccc2)c1=O`, the T/C came out at 106% in the assay on Mus musculus [2], 100% in the assay on P388 [3], 129% with P388 [4] and 135% in the assay with P388 [5].

As for `CCC(=O)n1cc(F)c(=O)n(C(=O)c2ccccc2C)c1=O`, the T/C in the assay with Mus musculus [2] was 112%; with P388 [3], 103%; with P388 [4] it was 136%; with P388 [5], 138%.

For the molecule `CCCCCCC(=O)n1c(=O)c(F)cn(C(=O)OCC)c1=O`, the T/C in the assay with Mus musculus [2] came to 119%; in the assay on P388 [3] it was 110%; with P388 [4], 118%; with P388 [5] it was 74%.

For `Cc1ccccc1C(=O)n1c(=O)c(F)cn(C(=O)O[C@H]2CCC3(C)C(=CCC4[C@@H]3CCC3(C)[C@@H](C(C)CCCC(C)C)CC[C@@H]43)C2)c1=O` (stereo partly specified), the T/C in the assay with Mus musculus [2] turned out to be 98%; with P388 [4] it was 100%; in the assay with P388 [5], 112%.

With `Cc1ccccc1C(=O)n1c(=O)c(F)cn(C(=O)C(C)C)c1=O`, the T/C in the assay with Mus musculus [2] stood at 112%; in the assay on P388 [3] it was 110%; in the assay on P388 [4] it was 116%; in the assay on P388 [5] it was 169%.

On to `CC(=O)n1cc(F)c(=O)n(C(=O)OCc2ccccc2)c1=O`, for which the T/C in the assay on Mus musculus [2] was found to be 105%; in the assay with P388 [4], 116%; in the assay on P388 [5] it was 112%.

As for `CC(=O)n1cc(F)c(=O)n(C(C)=O)c1=O`, the T/C in the assay on Mus musculus [1] turned out to be 103%; with Mus musculus [2], 103%; in the assay on P388 [3] it was 112%; in the assay on P388 [4], 86%.

As to `CC(=O)n1cc(F)c(=O)n(C(=O)c2ccccc2C)c1=O`, the T/C in the assay with Mus musculus [2] turned out to be 111%; in the assay on Mus musculus [6] it was 128%; in the assay on Mus musculus [7] it was 136%; in the assay on Mus musculus [8] it was 167%; in the assay on Mus musculus [9], 110%; in the assay on Mus musculus [10], 61%. Besides, the T/C with Mus musculus [11] stood at 43%; in the assay with Mus musculus [12], 25%; in the assay with Mus musculus [13], 71%; with Mus musculus [14], 58%; in the assay on Mus musculus [15], 32%; in the assay with P388 [3] it was 121%. The values for the T/C in the assay with P388 [4] and with P388 [5] were 151% and 121%, respectively.

Consider `O=C(Oc1ccccc1)n1cc(F)c(=O)n(C(=O)c2ccccc2)c1=O`, for which the T/C in the assay with Mus musculus [2] is 112%; in the assay on P388 [3], 99%; in the assay on P388 [4], 119%; in the assay on P388 [5], 107%.

With `CCCCCCOC(=O)n1cc(F)c(=O)n(C(=O)c2ccccc2C)c1=O`, the T/C worked out at 106% with Mus musculus [2], 100% in the assay with P388 [3], 96% in the assay on P388 [4] and 147% in the assay on P388 [5].

In the case of `COC(=O)n1cc(F)c(=O)n(C(=O)c2ccccc2C)c1=O`, the T/C in the assay on Mus musculus [2] came to 112%; with P388 [3], 101%; in the assay on P388 [4], 138%; with P388 [5], 142%.

For the molecule `Cc1ccccc1C(=O)n1c(=O)[nH]cc(F)c1=O`, the T/C was 127% in the assay on Mus musculus [2], 124% in the assay with P388 [16] and 103% with P388 [4].

Turning to `CC(=O)n1c(=O)c(F)cn(C(=O)c2ccccc2C)c1=O`, the T/C in the assay with Mus musculus [1] is given as 111%; in the assay on Mus musculus [2], 114%; with P388 [3], 97%; in the assay with P388 [4], 108%.

`O=C(Oc1ccccc1)n1c(=O)[nH]cc(F)c1=O`: the T/C in the assay with Mus musculus [1] was found to be 97%; in the assay with Mus musculus [2], 101%; in the assay on P388 [3], 112%; with P388 [4] it was 83%.

`Cc1ccccc1C(=O)n1c(=O)c(F)cn(C(=O)OCc2ccccc2)c1=O`: the T/C is 108% in the assay with Mus musculus [2], 125% with P388 [4] and 110% in the assay with P388 [5].

For `O=c1[nH]cc(F)c(=O)[nH]1` [FLUOROURACIL], the T/C in the assay on Mus musculus [1] is 127%; with Mus musculus [2] it was 76%; in the assay with P388 [3], 135%.

In the case of `O=c1[nH]c(=O)n(C2CCCO2)cc1F` (stereo unspecified) [TEGAFUR], the T/C is 111% with Mus musculus [1]; 104% with Mus musculus [2]; 124% with Mus musculus [17]; 143% with Mus musculus [18]; 102% in the assay on Mus musculus [19]; 110% in the assay with Mus musculus [20]. The T/C in the assay with Mus musculus [21] came out at 70%; in the assay with Mus musculus [22], 58%; in the assay with Mus musculus [23], 57%; with Mus musculus [13], 82%; with Mus musculus [14] it was 53%; with Mus musculus [15], 19%. In addition, the T/C with P388 [3] was 115%; in the assay with P388 [4] it was 136%; with P388 [5] it was 106%.

For the origin of these results see ChEMBL document CHEMBL1121361, “Studies on the synthesis of chemotherapeutics. 10. Synthesis and antitumor activity of N-acyl- and N-(alkoxycarbonyl)-5-fluorouracil derivatives” (1980).
